Sampled rows, rich in hits. Any-hit rate of the full collection: about 1%.
PvdQ acylase: blocks Pseudomonas aeruginosa PvdQ acylase activity | inhibition, % at 10 µM | purified PvdQ acylase, fluorescence plate reader | AID 488965 | actives 0.063% (n = 340,000); in the data active = inhibition above about 30%, passing the limit was not always enough;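 note: 0% = vehicle neutral wells and 100% = reference inhibitor wells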
ERp5 block: ERp5 (human) disulfide isomerase inhibition; Q15084; ERp5 insulin aggregation, absorbance 650 nm, 90 min; inhibition, % at 9.99 µM; actives 0.05% (n = 350,000); AID 651711;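 active = mean replicate inhibition above about 25%, with every replicate also reaching it, limit read from the data, passing the limit was not always enough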
Target sequence (Q15084 whole entry, looked up): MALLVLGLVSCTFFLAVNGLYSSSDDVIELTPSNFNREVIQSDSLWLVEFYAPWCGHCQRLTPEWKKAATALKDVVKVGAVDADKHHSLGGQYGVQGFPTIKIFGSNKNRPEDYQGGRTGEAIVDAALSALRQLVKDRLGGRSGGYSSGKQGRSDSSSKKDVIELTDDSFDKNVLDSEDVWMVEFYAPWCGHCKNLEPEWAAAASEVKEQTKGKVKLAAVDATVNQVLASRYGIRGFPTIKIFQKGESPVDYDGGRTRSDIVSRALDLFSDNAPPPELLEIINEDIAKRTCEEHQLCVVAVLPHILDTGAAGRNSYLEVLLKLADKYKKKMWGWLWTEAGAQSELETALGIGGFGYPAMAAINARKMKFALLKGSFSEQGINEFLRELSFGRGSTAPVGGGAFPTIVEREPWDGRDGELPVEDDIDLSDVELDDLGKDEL
VIM-2 inh: inhibitors of Pseudomonas aeruginosa VIM-2 metallo-beta-lactamase. AID 1527. actives 0.89% (n = 290,000). inhibition, % at 5.6 µM. purified VIM-2, nitrocefin hydrolysis, epi-absorbance fluorescence;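 active = inhibition above the mean of all tested compounds plus 3 SD, cutoff set per screening run, cut at about 7.5% in these data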;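 note: red hydrolysis product quenches plate fluorescence so inhibitors raise well fluorescence; 0% = enzyme with DMSO and 100% = DMSO without enzyme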
IMP-1 inh-1: blocks Pseudomonas aeruginosa IMP-1 metallo-beta-lactamase | purified IMP-1, nitrocefin hydrolysis, epi-absorbance fluorescence | inhibition, % at 5.6 µM | actives 0.45% (n = 290,000) | AID 1556;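 active = inhibition above the mean plus 3 SD of all compounds in the same screening run, cut at about 4.5% in these data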;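 note: 0% = IMP-1 with DMSO and 100% = DMSO wells lacking enzyme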
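Test system: recombinant IMP-1 enzyme, purified / Medium: HEPES buffer pH 7.1 with ZnSO4 and Brij 35 / Doses: single dose, 5.6 µM / Times: 25 °C, 15 min preincubation, 25 min reaction / Detection: Epi-absorbance via hydrolysed-nitrocefin quenching of white-plate fluorescence, 480/530 nm, EDTA stop / Evaluation: percent inhibition from optical density relative to buffer-blank wells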
PDI inh: blocks human protein disulfide isomerase activity. actives 0.052% (n = 350,000). inhibition, % at 10 µM. PDI insulin aggregation turbidity, A650, 90 min;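 active = mean inhibition across replicates of 30% or more, whatever share of single replicates reach that level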
PglD DTNB: PglD (C. jejuni) enzyme inhibition; inhibition, % at 12.5 µM; purified PglD enzyme, DTNB colorimetric CoA detection; actives 0.098% (n = 360,000); in the data active = inhibition above about 16%, passing the limit was not always enough
IMP-1 inh-2: selectivity counter-screen for VIM-2 inhibitors: IMP-1 metallo-beta-lactamase inhibitors; shares compounds with VIM-2 inh; purified IMP-1, nitrocefin hydrolysis, epi-absorbance fluorescence; inhibition, % at 5.6 µM; 1,300 tested, under 10 active; call rule not given here;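 note: 0% = enzyme with vehicle and 100% = vehicle without enzyme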
VIM-2 FRET inh: counter-screen for VIM-2 inhibitors: epi-absorbance artifacts via FRET; shares compounds with VIM-2 inh; purified VIM-2, CCF2 FRET substrate hydrolysis; inhibition, % at 5.6 µM; actives 23% (n = 1,300);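 active = inhibition above the mean of all tested compounds plus 3 SD, cut at about 19% in these data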;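 note: 0% = VIM-2 plus DMSO and 100% = no enzyme wells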
TEM-1 inh: blocks E. coli TEM-1 beta-lactamase in VIM-2 selectivity screen; shares compounds with VIM-2 inh; Purified TEM-1, nitrocefin hydrolysis, epi-absorbance fluorescence; inhibition, % at 5.6 µM; actives 3% (n = 1,300); AID 1866;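 active = inhibition above that campaign's mean inhibition plus 3 SD, cut at about 0.46% in these data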;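 note: 0% = TEM-1 with DMSO and 100% = TEM-1 with 100 µM potassium clavulanate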
VIM-2 inh conf: confirmation of P. aeruginosa VIM-2 metallo-beta-lactamase inhibitors | shares compounds with VIM-2 inh | purified VIM-2, nitrocefin hydrolysis, epi-absorbance | inhibition, % at 5.6 µM | actives 96% (n = 1,300);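 active = inhibition of the VIM-2 beta-lactamase enzyme above about 11% from the earlier first-round screen, limit read from the data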;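 note: 0% = VIM-2 with DMSO and 100% = buffer wells without enzyme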
* hit, by the source's call.

`CC(=O)C1=C(O)C(=O)N(CCc2c[nH]c3ccccc23)C1c1ccccc1` (stereo unspecified) gave PvdQ acylase -10, ERp5 block -7, VIM-2 inh 1, IMP-1 inh-1 -1 and PDI inh 21.
CCN(CC)CCOC(=O)c1cccc2c1-c1ccccc1C2O (stereo unspecified) was read as PvdQ acylase -9, ERp5 block 7, VIM-2 inh 25*, IMP-1 inh-1 0, PDI inh 4, IMP-1 inh-2 -5, VIM-2 FRET inh 4, TEM-1 inh -9 and VIM-2 inh conf 43*.
Cc1nn2c(-c3ccc(S(=O)(=O)N4CCN(C)CC4)o3)nnc2c2ccccc12 was read as PvdQ acylase -13, ERp5 block 8, VIM-2 inh 24*, IMP-1 inh-1 -1, PDI inh 7, PglD DTNB 2, IMP-1 inh-2 -1, VIM-2 FRET inh 4, TEM-1 inh -5 and VIM-2 inh conf 34*.
O=P(O)(O)c1ccccc1OCc1ccccc1 was read as PvdQ acylase 2, VIM-2 inh 55*, IMP-1 inh-1 -3, PDI inh 9, PglD DTNB -2, IMP-1 inh-2 -3, VIM-2 FRET inh 81*, TEM-1 inh -5 and VIM-2 inh conf 68*.
For CCCNC(=O)c1c(O)c2cccc3c2n(c1=O)CCC3 the results were PvdQ acylase 18, ERp5 block 1, VIM-2 inh 1, IMP-1 inh-1 -3, PDI inh 5 and PglD DTNB 1.
Cc1noc(C)c1NC(=O)N(C)C[C@H]1OCCCC[C@@H](C)Oc2ccc(NC(=O)Cc3ccccc3)cc2C(=O)N([C@H](C)CO)C[C@H]1C was read as ERp5 block 23 and PglD DTNB -2.
`COc1cc(OC)c(OC)cc1/C=N/NC(=O)CC1C(=O)NN=C1C` (stereo unspecified) gave PvdQ acylase -4, VIM-2 inh 37*, IMP-1 inh-1 -1, PDI inh 3, PglD DTNB -2, IMP-1 inh-2 -3, VIM-2 FRET inh 66*, TEM-1 inh -5 and VIM-2 inh conf 55*.
For C[C@@H]1CN([C@@H](C)CO)C(=O)c2cc(NC(=O)Nc3ccc(C(F)(F)F)cc3)ccc2O[C@@H](C)CCCCO[C@H]1CN(C)Cc1ccc(Cl)c(Cl)c1 the results were ERp5 block 4 and PglD DTNB 3.
For COc1ccc(OC)c(Nc2nc(NCCCN(C)C)nc(N)c2[N+](=O)[O-])c1 the results were PvdQ acylase -23, ERp5 block 0, VIM-2 inh 19*, IMP-1 inh-1 0, PDI inh -4, PglD DTNB 3, IMP-1 inh-2 -4, VIM-2 FRET inh 2, TEM-1 inh -8 and VIM-2 inh conf 29*.
Screening Cn1c(=O)c2c(SCC(=O)N3CCCCC3)nc(-c3ccccc3F)nc2n(C)c1=O returned PvdQ acylase 5, ERp5 block -1, VIM-2 inh 6, IMP-1 inh-1 -1, PDI inh -2 and PglD DTNB 1.
Screening O=C(O)c1cc(N/N=C/c2cccc3ccccc23)ccc1Cl returned PvdQ acylase -8, ERp5 block 3, VIM-2 inh 0, IMP-1 inh-1 -1, PDI inh -2 and PglD DTNB -8.
`CC(C)(C)c1ccc(COc2ccsc2C(=O)O)cc1` gave PvdQ acylase 6, ERp5 block 2, VIM-2 inh 20*, IMP-1 inh-1 -4, PDI inh 16, IMP-1 inh-2 -3, VIM-2 FRET inh 48*, TEM-1 inh -4 and VIM-2 inh conf 29*.
`CCN(CC)C(=O)CSc1nc2ccc(NC(=O)CSc3nccn3C)cc2s1` gave PvdQ acylase 1, VIM-2 inh 21*, IMP-1 inh-1 -3, PDI inh -4, IMP-1 inh-2 -3, VIM-2 FRET inh 52*, TEM-1 inh -7 and VIM-2 inh conf 36*.
Screening COc1ccccc1Nc1nnc(SCc2cc(=O)n3ccsc3n2)s1 returned PvdQ acylase -12, ERp5 block 2, VIM-2 inh 13*, IMP-1 inh-1 1, PDI inh 0, PglD DTNB 11, IMP-1 inh-2 1, VIM-2 FRET inh 14, TEM-1 inh 3.0* and VIM-2 inh conf 12*.
Cc1ccc2c(c1)c(N=NC(N)=O)c(O)n2C was read as PvdQ acylase -2, ERp5 block 6, VIM-2 inh 13*, IMP-1 inh-1 1, PDI inh -1, IMP-1 inh-2 -3, VIM-2 FRET inh -3, TEM-1 inh -4 and VIM-2 inh conf 19*.
`CN(C)CCCN1C(=O)c2cccc3c(Br)ccc(c23)C1=O` gave PvdQ acylase -13, ERp5 block -7, VIM-2 inh 12*, IMP-1 inh-1 -1, PDI inh -8, IMP-1 inh-2 -2, VIM-2 FRET inh 0, TEM-1 inh -6 and VIM-2 inh conf 18*.
Screening CCc1nc(Nc2cccc(O)c2)c2oc3ccccc3c2n1 returned PvdQ acylase -29, VIM-2 inh 0, IMP-1 inh-1 -5, PDI inh -10 and PglD DTNB 3.
`NC(=O)N=Nc1c2[nH]c3ccccc3nc-2c2ccccc12` gave PvdQ acylase 0, ERp5 block 0, VIM-2 inh 21*, IMP-1 inh-1 -3, PDI inh 14, PglD DTNB 4, IMP-1 inh-2 0, VIM-2 FRET inh -3, TEM-1 inh -3 and VIM-2 inh conf 38*.
Screening Cc1ccc2nc3c(c(Nc4ccc(O)cc4)c2c1)CCC3 returned PvdQ acylase 1, ERp5 block 0, VIM-2 inh 19*, IMP-1 inh-1 -4, PDI inh 6, PglD DTNB 4, IMP-1 inh-2 -3, VIM-2 FRET inh -2, TEM-1 inh -5 and VIM-2 inh conf 32*.
For O=C(N[C@@H]1CC[C@@H](CCn2cc(C3CCCCC3)nn2)O[C@@H]1CO)c1cccnc1 the results were ERp5 block -4 and PglD DTNB 1.
For Cc1c(OCC(=O)NCCCN2CCOCC2)ccc2c(-c3ccccc3)cc(=O)oc12 the results were PvdQ acylase -2, ERp5 block -2, VIM-2 inh 1, IMP-1 inh-1 -2, PDI inh -5 and PglD DTNB 5.
For S=c1[nH]nc(-c2ccc(Br)cc2)n1Cc1ccco1 the results were PvdQ acylase 7, VIM-2 inh 2, IMP-1 inh-1 -3, PDI inh 7 and PglD DTNB -1.
Screening COc1ccccc1-c1cn(CC[C@H]2CC[C@@H](NC(=O)C3CCOCC3)[C@H](CO)O2)nn1 returned ERp5 block -1 and PglD DTNB 1.

Screening results as filed in PubChem.
